Bioassay records (PubChem)
RanGTP-Imp inh: inhibitors of RanGTP-importin-beta interaction, primary screen, biochemical, FRET, CFP-Ran, YFP-importin-beta, homogeneous; inhibition, % (no concentration beside the values); cell-free CFP-Ran/YFP-importin-beta FRET ratio; 1.1% of 300,000 active;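 active = more than half of the replicate wells show a fall in the fluorescence ratio signal beyond about 16%, limit read from the data, passing the limit was not always enough; inconclusive = exactly half of the replicate wells pass the set limit; inactive = fewer than half of replicates pass the limit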;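 note: 0% = DMSO wells and 100% = Ran loaded with GDP instead of GTP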
Runt-SMMHC FRET: inhibitors of human RUNX1 Runt domain binding to CBFb-SMMHC; Q01196+Q13951; Cerulean-Runt/Venus-CBFb-SMMHC FRET ratio 530/480, 1 h; inhibition, % at 20 µM; 0.74% of 220,000 active; AID 1434;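 active = mean inhibition across duplicate retests at 20 µM reaching about 50%, limit read from the data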;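 note: 0% = DMSO wells and 100% = wells with excess untagged CBFb-SMMHC; inhibitors lower the FRET ratio by blocking Runt binding to CBFb-SMMHC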
Target sequence (Q01196 whole entry, looked up, the tested form may be a part): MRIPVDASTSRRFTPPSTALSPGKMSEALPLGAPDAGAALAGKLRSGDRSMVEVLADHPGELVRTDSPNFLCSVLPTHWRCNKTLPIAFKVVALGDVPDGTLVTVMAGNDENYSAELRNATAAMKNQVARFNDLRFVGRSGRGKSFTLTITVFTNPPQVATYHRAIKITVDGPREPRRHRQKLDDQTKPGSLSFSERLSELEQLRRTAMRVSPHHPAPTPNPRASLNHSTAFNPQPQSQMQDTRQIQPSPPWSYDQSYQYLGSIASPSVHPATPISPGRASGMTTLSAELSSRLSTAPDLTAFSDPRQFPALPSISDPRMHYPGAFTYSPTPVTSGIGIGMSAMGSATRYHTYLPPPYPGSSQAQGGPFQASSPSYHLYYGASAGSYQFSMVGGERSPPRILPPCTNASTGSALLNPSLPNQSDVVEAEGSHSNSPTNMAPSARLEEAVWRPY
Target sequence (Q13951 whole entry, looked up, the tested form may be a part): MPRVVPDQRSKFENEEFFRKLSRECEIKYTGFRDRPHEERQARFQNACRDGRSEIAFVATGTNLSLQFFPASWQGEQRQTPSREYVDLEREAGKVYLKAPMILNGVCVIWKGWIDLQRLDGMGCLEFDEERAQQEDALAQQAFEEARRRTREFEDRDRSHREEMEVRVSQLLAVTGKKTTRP
Wee1 stabilizer: inhibitors of human Wee1 degradation | P30291 | HeLa Luc-Wee1K328M stability, luciferase luminescence; 100% = proteasome inhibitor MG132 effect | AID 1321 | reporter increase, % at 5 µM | 1.2% of 220,000 active;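 active = activation above the mean of all tested compounds plus 3 SD, set per screening run, cut at about 8.8% in these data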;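 note: cells exposed to compound for 20 h before luminescence read; 0% = DMSO alone and 100% = MG132 at 30 µM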
AI-2 QS modul: Vibrio harveyi AI-2 quorum sensing modulation | AID 2094 | 0.4% of 300,000 active | Vibrio harveyi JMH597 AI-2 luminescence/OD600 ratio, 9 h; active compounds read low; strain lacks LuxN and CqsS sensors; 0 = neutral-control median | activity change, % at 7.5 µM; in the data active = activity change below about -75%, passing the limit was not always enough; inconclusive = no clear call, values can overlap the other calls;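 note: luminescence divided by OD600 gain over 9 h not by final OD600 alone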
proKLK7 act: activators of human kallikrein-7 zymogen | activation, % at 7 µM | 0.9% of 370,000 active | purified proKLK7, EDANS-DABCYL substrate fluorescence; 100% is mature enzyme control, 0% vehicle | P49862 | AID 652039;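 active = activation above the mean of all tested compounds plus 3 SD, computed per campaign excluding outliers beyond control limits, cut at about 13% in these data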
Runt-CBFb FRET: blocks binding of human RUNX1 Runt domain to CBFb; Q01196+Q13951; Cerulean-Runt/Venus-CBFb FRET ratio 530/480, 1 h; inhibition, % at 20 µM; 0.46% of 220,000 active; AID 1496;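 active = inhibition over about 50% at 20 µM in the single-dose screen, limit read from the data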;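 note: 0% = DMSO wells and 100% = excess unlabeled CBFb competitor control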
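Reagent – Venus-CBFb binding partner, 100 nM · Assay system – Cerulean-tagged RUNX1 Runt domain (FRET donor) fusion protein · Input – 100 nM per protein · Incubation – two 1 h room-temperature incubations shielded from light · Measured by – FRET fluorescence · Medium – Tris buffer pH 7.5 with salts and BSA · Benchmarks – unlabeled CBFb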
JMH597 growth: retest: inhibitors of Vibrio harveyi JMH597 growth. shares compounds with AI-2 QS modul. OD600 absorbance, 9 h; lacks LuxN and CqsS sensors. growth inhibition, % at 7.5 µM. 1% of 750 active. AID 2726;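 active = every replicate shows growth inhibition above 50%; inconclusive = at least half, but not all, replicates pass that cutoff; inactive = fewer than half of replicates pass it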
BB721 lum counter: retest counter-screen: luminescence loss in constitutive-on quorum sensing strain BB721; shares compounds with AI-2 QS modul; Vibrio harveyi BB721 luminescence, 9 h; inhibition, % at 7.5 µM; 95% of 750 active;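 active = inhibition above about 80% in every replicate, not just on average, limit read from the data; inconclusive = at least half of replicates past the limit, but not all; inactive = fewer than half of replicates past the limit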
BB721 growth rt: retest Vibrio harveyi BB721 growth inhibition. shares compounds with AI-2 QS modul. OD600 absorbance, 9 h. growth inhibition, % at 7.5 µM. 3% of 750 active;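 active = every replicate shows growth inhibition above 50%; inconclusive = at least half but not all replicates above 50% inhibition; inactive = under half of replicates above 50% inhibition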
AI-2 QS JMH597: Vibrio harveyi AI-2 signaling luminescence modulation – JMH597 strain, confirmation; shares compounds with AI-2 QS modul; 97% of 750 active; inhibition, % at 7.5 µM; Vibrio harveyi JMH597 AI-2 quorum sensing luminescence, 9 h; luxN and CqsS knockout, AI-2 only; AID 2736;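 active = every replicate shows more than 75% inhibition of signal versus neutral control wells; inconclusive = half to three quarters of replicates exceed 75% inhibition; inactive = fewer than half of replicates exceed 75% inhibition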
The depositor's hits bear a star; u = inconclusive; x = not tested or not shown. This is a sample that favours compounds with a hit; in the whole collection about 2.9% have one here.

SMILES	RanGTP-Imp inh	Runt-SMMHC FRET	Wee1 stabilizer	AI-2 QS modul	proKLK7 act	Runt-CBFb FRET	JMH597 growth	BB721 lum counter	BB721 growth rt	AI-2 QS JMH597
CN(C)S(=O)(=O)c1cccc(NC(=O)Cn2cnc3ccccc3c2=O)c1	4.5	-6.9	-1.3	-88.0*	-0.4	2.0	15.0	96.1*	12.7	97.2*
O=C(NNC(=S)NCc1ccc(Cl)cc1)c1cccnc1	-1.3	x	x	-49.7	0.6	x	x	x	x	x
CCOC(=O)/C=C/COc1ccccc1[N+](=O)[O-]	3.0	0.6	-4.7	19.4	0.2	0.4	x	x	x	x
CC(C)CCNC(=O)CN1C(=O)NC(c2ccccc2)(c2ccccc2)C1=O	6.5	x	x	-91.8*	-0.2	x	7.1	90.2*	7.8	95.3*
N#Cc1nc(-c2ccc(F)cc2)oc1NCc1cccc2c1OCO2	2.3	1.6	-1.9	u	-3.6	-1.5	3.4	89.4*	-9.9	92.6*
COc1ccccc1C(=O)COC(=O)c1cc(=O)[nH]c2ccccc12	2.8	x	x	-13.1	-3.0	x	x	x	x	x
CN1OC[C@@H]2CN(C(=S)NCCc3ccccc3)[C@H](c3ccc(-n4ccnc4)cc3)C[C@@H]21	x	x	x	x	0.3	x	x	x	x	x
CC(C)c1ccc(CNC(=O)CCc2ccccc2)cc1	12.4	-0.1	-2.0	-88.8*	-0.4	0.5	12.5	95.8*	1.0	97.2*
CN(C)S(=O)(=O)c1ccc(NC(=O)CN2CCc3ccccc32)cc1	-0.7	1.5	0.9	-91.9*	0.2	0.7	-16.8	95.5*	-7.6	96.8*
CC(O)CNc1nc2ccccc2n1CC(=O)NCC(F)(F)F (configuration not stated)	0.7	-0.1	-2.5	19.7	0.3	-0.5	x	x	x	x
COc1cc(OC)c(-c2nc3ccccc3s2)cc1OC	-2.0	-5.4	0.7	33.1	-46.2	-0.1	x	x	x	x
CCCOc1ccc(N2C(=O)CC(SCCN)C2=O)cc1 (configuration not stated)	-0.8	-4.9	3.9	-87.4*	-0.8	3.7	17.8	94.6*	15.6	96.4*
CCOC(=O)C1CCN(C(=O)CN2C(=O)CSc3ccc(S(=O)(=O)N4CCOCC4)cc32)CC1	1.0	x	x	9.7	-0.3	x	x	x	x	x
O=C(NCc1ccc(F)cc1F)[C@@H]1CCCN1C(=O)[C@@H]1CCCN1C(=O)c1cccs1	x	x	x	x	0.1	x	x	x	x	x
C=CCNC(=O)NC(=O)CN1C(=O)NC(c2ccccc2)(c2ccccc2)C1=O	1.0	x	x	-84.9*	0.0	x	-4.0	93.6*	-9.4	95.7*
CCN(CC(=O)NCc1ccc(Cl)cc1)C(=O)C1CCN(S(=O)(=O)c2ccc(OC)c(OC)c2)CC1	3.2	x	x	6.5	0.1	x	x	x	x	x
CCC(C(=O)NC(C)(C)C)N(C(=O)Cn1nnc(-c2ccccc2F)n1)c1cccc2c1CCCC2 (configuration not stated)	-0.3	5.4	-1.2	9.0	0.0	-2.6	x	x	x	x
Cc1ccc(CCC(=O)Nc2ccccc2F)s1	1.8	2.4	1.8	-88.7*	-0.8	0.0	17.5	94.3*	2.5	95.8*
CC(C#N)(NC(=O)CN1CCN(S(=O)(=O)c2cccc(F)c2)CC1)C1CC1 (configuration not stated)	x	x	x	x	0.5	x	x	x	x	x
CCCCc1nnc(NC(=O)Cn2cnc3ccccc3c2=O)s1	-0.1	3.2	4.8	-94.8*	0.6	-0.2	32.5	99.1*	27.2	99.4*
CCS(=O)(=O)c1nc2ccccc2n1Cc1ccccn1	4.8	0.1	5.1	3.3	0.0	-1.8	x	x	x	x
CCN(C(=O)COC(=O)c1cc(-c2ccc3cc(OC)ccc3c2)nc2ccccc12)C1CCS(=O)(=O)C1 (configuration not stated)	u	12.3	1.1	36.6	x	-45.3	x	x	x	x
